Assay [1] has as its system BaF3. Kind of assay: Antiproliferative activity against mouse BA/F3 cells harboring KRAS G12D mutant after 72 hrs by CellTiter-Glo assay. It counts as functional, cell-based. As to conditions: BaF3, 72 h. For orientation: Cellular ATP, detected with luciferase, serves as a proxy for viable cell number.
Assay [2] deals with T1, Mitogen-activated protein kinase kinase kinase 7 (Homo sapiens, UniProt O43318).
T1 sequence (O43318 whole entry): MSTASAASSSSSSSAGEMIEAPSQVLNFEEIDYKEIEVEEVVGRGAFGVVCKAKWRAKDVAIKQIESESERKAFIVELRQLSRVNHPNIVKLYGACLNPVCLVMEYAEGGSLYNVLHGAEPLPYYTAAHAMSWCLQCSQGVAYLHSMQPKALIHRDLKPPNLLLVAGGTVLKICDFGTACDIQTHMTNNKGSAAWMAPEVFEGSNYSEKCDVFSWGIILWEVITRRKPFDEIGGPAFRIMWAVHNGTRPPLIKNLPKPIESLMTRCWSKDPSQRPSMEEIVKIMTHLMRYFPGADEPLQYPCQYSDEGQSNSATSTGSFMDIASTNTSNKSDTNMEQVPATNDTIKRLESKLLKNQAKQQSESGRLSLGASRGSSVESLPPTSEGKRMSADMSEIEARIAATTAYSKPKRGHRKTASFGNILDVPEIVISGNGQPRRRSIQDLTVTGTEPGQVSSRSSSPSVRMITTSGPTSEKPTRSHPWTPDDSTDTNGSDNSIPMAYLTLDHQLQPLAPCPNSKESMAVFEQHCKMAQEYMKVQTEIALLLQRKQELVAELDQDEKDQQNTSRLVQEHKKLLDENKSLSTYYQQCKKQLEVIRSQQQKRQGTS
Kind of assay: Inhibition of TAK1 (unknown origin) by LanthaScreen assay. (TR-FRET usually uses a lanthanide donor and a delayed reading to cut background.)

Assay [3] relates to BaF3. Put plainly: Antiproliferative activity against mouse BA/F3 cells harboring KRAS G12D mutant after 72 hrs in presence of IL-3 by CellTiter-Glo assay. The class given is functional, cell-based. To be noted: BaF3, 72 h.
The next assay concerns NCI-H23. Put plainly: Antiproliferative activity against human NCI-H23 cells harboring KRAS G12C mutant after 72 hrs by CellTiter-Glo assay. It counts as functional, cell-based. As to conditions: NCI-H23, 72 h. The method in brief:
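NCI-H23 or NCI-H358 cells seeded at 2000 cells/well and grown 48 h before drug. Varying doses were added and cells incubated 72 h. Viability was read as CellTiter-Glo luminescence, and growth-inhibition IC50 was calculated from dose-response curves.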

Assay [4] has as its system BaF3. Put plainly: Antiproliferative activity against mouse BA/F3 cells after 72 hrs by CellTiter-Glo assay. The class given is cell-based. As to conditions: BaF3, 72 h.
The test system of assay [5] is BaF3. Put plainly: Antiproliferative activity against mouse BA/F3 cells harboring NRAS G12D mutant after 72 hrs by CellTiter-Glo assay. The class given is functional, cell-based. As to conditions: BaF3, 72 h. The method in brief:
(§1)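 Ba/F3 parental or RAS-transformed cells were seeded at 1000 viable cells/well, without or with IL-3 as the line states, at 37 °C and 5% CO2. After 4 h, nine four-fold serial dilutions were added in triplicate (final 0.5–30,000 nM, 0.3% DMSO). DMSO wells served as 100% viability.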

Assay [6] has as its system BaF3. Kind of assay: Antiproliferative activity against mouse BA/F3 cells harboring NRAS G12D mutant after 72 hrs in presence of IL-3 by CellTiter-Glo assay. To be noted: BaF3, 72 h. The class given is functional, cell-based. Put shortly: as §1
The subject of the next assay is SK-CO-1. Kind of assay: Antiproliferative activity against human SKCO1 cells harboring KRAS G12V mutant after 72 hrs by CellTiter-Glo assay. The class given is functional, cell-based. As to conditions: SK-CO-1, 72 h.
In the next assay the test system is ASPC1. Kind of assay: Antiproliferative activity against human AsPC1 cells harboring KRAS G12D mutant after 72 hrs by CellTiter-Glo assay. The class given is functional, cell-based. As to conditions: ASPC1, 72 h.
The next assay relates to SW-620. Put plainly: Antiproliferative activity against human SW620 cells harboring KRAS G12V mutant after 72 hrs by CellTiter-Glo assay. It counts as functional, cell-based. To be noted: SW-620, 72 h.
A short description of assay [7]: Antiproliferative activity against human SW156 cells harboring wild type KRAS after 72 hrs by CellTiter-Glo assay. It counts as functional, cell-based.
The target of assay [8] is T2, Mitogen-activated protein kinase kinase kinase 7 (Homo sapiens) (UniProt O43318).
T2 sequence (whole entry): T1 sequence (O43318 whole entry)
Put plainly: Inhibition of biotin-labeled N-(2-(2-(2-(2-(4-(4-((4-((2-Acrylamidophenyl)amino)-5-chloropyrimidin-2-yl)amino)phenyl)piperazin-1-yl)ethoxy)ethoxy)ethoxy)ethyl)-5-((3aS,4S,6aR)-2-oxohexahydro-1H-thieno[3,4-d]imidazol-4-yl)pentanamide probe binding to TAK1 in human NCI-H358 cells at 10 uM after 6 hrs by immunoblot based competitive pull down assay. It counts as cell-based. The method in brief:
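H358 cells given 1 or 10 μM compound for 6 h, medium removed, cells rinsed twice with cold PBS and lysed in MPER buffer. Lysates incubated overnight at 4 °C with 1 μM biotinylated covalent probe, captured on streptavidin beads, and TAK1 recovery assessed by immunoblotting with anti-TAK1 antibody.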

The source made the active and inactive calls. The rule behind the calls is not given here.

The term IC50 denotes the concentration that inhibits the measured activity by half.

`C=CC(=O)Oc1ccccc1Nc1nc(Nc2cccc(N3CCN(C(C)=O)CC3)c2)ncc1Cl`: the 50% inhibitory concentration (IC50) in the assay on BaF3 [1] was determined as 280 nM; in [2], 1.7 nM; in the assay with BaF3 [3], 460 nM.
As to `Cn1c(=O)n(-c2ccc(C(C)(C)C#N)cc2)c2c3cc(-c4cnc5ccccc5c4)ccc3ncc21` [DACTOLISIB], the IC50 in the assay on NCI-H23 was 1000 nM.
Regarding `C=CC(=O)Nc1ccccc1Oc1ccnc(Nc2ccc(N3CCN(C)CC3)cc2)n1`, the IC50 was 950 nM in assay [2], 1400 nM in the assay with BaF3 [3] and 1930 nM in the assay with BaF3 [4].
For the molecule `C=CC(=O)Nc1ccccc1Oc1nc(Nc2ccc(N3CCN(C)CC3)cc2)ncc1OC`, the IC50 in the assay on BaF3 [1] was 57 nM; in [2], 75 nM; in the assay with BaF3 [3] it was 310 nM; in the assay with BaF3 [4], 476 nM.
The like results for `C=CC(=O)Oc1ccccc1Nc1nc(Nc2ccc(N3CCN(C)CC3)cc2)ncc1Cl` were, in that order, 44 nM, 3.3 nM, 555 nM and 234 nM.
In the case of `C=CC(=O)Nc1ccccc1Oc1nc(Nc2ccc(N3CCN(C)CC3)cc2)nc(N)c1Cl`, the values for the IC50 (in [2]; with BaF3 [3]) were 2750 nM and 3530 nM, respectively.
For the molecule `C=CC(=O)Nc1ccccc1-n1ccc2cnc(Nc3ccc(N4CCN(C)CC4)cc3)nc21`, the IC50 is 2040 nM in the assay on BaF3 [5], 905 nM in the assay with BaF3 [1], 3010 nM in assay [2] and 3270 nM in the assay with BaF3 [4].
`C=CC(=O)Nc1ccccc1Sc1nc(Nc2ccc(N3CCN(C)CC3)cc2)ncc1Cl`: the IC50 came out at 962 nM in the assay with BaF3 [1], 83 nM in assay [2], 763 nM in the assay with BaF3 [3] and 838 nM in the assay on BaF3 [4].
Turning to `C=CC(=O)Nc1ccccc1Oc1nc(Nc2cnn(C3CCOCC3)c2)ncc1Cl`, the IC50 in the assay on BaF3 [1] was found to be 69 nM; in assay [2], 4.6 nM; with BaF3 [3], 719 nM.
With `C=CC(=O)Nc1ccccc1Oc1nc(Nc2cnn(C)c2)ncc1Cl`, the IC50 with BaF3 [5] was found to be 179 nM; in the assay with BaF3 [1], 308 nM; in assay [2], 7.3 nM; in the assay on BaF3 [3], 859 nM; in the assay with BaF3 [4] it was 2940 nM; in the assay on BaF3 [6], 1020 nM.
Take `C=CC(=O)Nc1cc(NC(C)=O)ccc1Nc1nc(Nc2ccc(N3CCN(C)CC3)cc2)ncc1Cl`: the IC50 was 1350 nM in the assay on BaF3 [1], 1640 nM in [2] and 3730 nM in the assay on BaF3 [3].
On to `CC(C)Nc1cc(-c2c[nH]c(C(=O)N[C@H](CO)c3cccc(Cl)c3)c2)c(Cl)cn1` [ULIXERTINIB], for which the IC50 in the assay with SK-CO-1 was determined as 356 nM; in the assay on BaF3 [1], 468 nM; in the assay with ASPC1, 849 nM; with BaF3 [3] it was 8610 nM; in the assay on NCI-H23 it was 1000 nM; in the assay on BaF3 [4], 2230 nM. Further, the IC50 with SW-620 was found to be 499 nM; in assay [7], 1240 nM.
For the molecule `C=CC(=O)Oc1ccccc1Nc1nc(Nc2cccc(N3CCOCC3)c2)ncc1Cl`, the inhibition result in [8] was “Active”. Also, the IC50 in assay [2] turned out to be 3.2 nM; in the assay with BaF3 [3] it was 839 nM.
With `C=CC(=O)Nc1ccccc1Oc1nc(Nc2ccc(N3CCN(C)CC3)cc2)ncc1C`, the IC50 with BaF3 [1] was 113 nM; in assay [2], 92 nM; in the assay with BaF3 [3] it was 357 nM; with BaF3 [4] it was 385 nM.
Regarding `C=CC(=O)Nc1ccccc1Oc1nc(Nc2ccc(N3CCN(C)CC3)cc2)ncc1C1CC1`, the IC50 in the assay with BaF3 [1] was determined as 181 nM; in [2], 57 nM; with BaF3 [3], 1190 nM; in the assay on BaF3 [4] it was 1340 nM.
For the molecule `Cn1cnc2c(F)c(Nc3ccc(Br)cc3Cl)c(C(=O)NOCCO)cc21` [SELUMETINIB], the 50% inhibitory concentration (IC50) is 117 nM in the assay on SK-CO-1; 100 nM in the assay with BaF3 [1]; 64.2 nM in the assay on ASPC1; greater than 10000 nM with BaF3 [3]; 15 nM in the assay on SW-620.

For the origin of these results see ChEMBL document CHEMBL4118021, “Studies of TAK1-centered polypharmacology with novel covalent TAK1 inhibitors” (Bioorg Med Chem, 2017).
